Measured values taken from ChEMBL document CHEMBL5678806, “NMS-P937, an orally available, specific small-molecule polo-like kinase 1 inhibitor with antitumor activity in solid and hematologic malignancies” (Mol Cancer Ther, 2012).
The source made the active and inactive calls. The rule behind the calls is not given here.

What was measured:
RPMI-8226 = test: Antiproliferative activity against human RPMI-8226 cells assessed as inhibition of cell growth incubated for 72 hrs by cell-titer glo assay; assay type: functional, cell-based; details: RPMI-8226, 72 h
Summary of the method: (§1)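 Cells from ATCC or ECACC, kept in supplier-recommended medium with 1% penicillin-streptomycin at 37°C, 5% CO₂. Seeded at 10,000–30,000/cm² (adherent) or 100,000/mL (nonadherent) in medium with 10% fetal calf serum. Dosed after 24 h in duplicate with serial dilutions. Viable cells read by CellTiter-Glo 72 h later. IC50 from sigmoidal fit. At least two independent experiments.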

NCI-H2170 = test: Antiproliferative activity against human NCI-H2170 cells assessed as inhibition of cell growth incubated for 72 hrs by cell-titer glo assay; assay type: functional, cell-based; details: NCI-H2170, 72 h; summary of the method: as §1
NCI-H23 = test: Antiproliferative activity against human NCI-H23 cells assessed as inhibition of cell growth incubated for 72 hrs by cell-titer glo assay; assay type: functional, cell-based; details: NCI-H23, 72 h; summary of the method: as §1
[1] = target: Serine/threonine-protein kinase Chk1 (Homo sapiens) (UniProt O14757); test: Inhibition of N-terminal GST-tagged full length human CHK1 expressed in Sf21 cells assessed as residual activity at 0.1 uM relative to control
Serine/threonine-protein kinase Chk1 (Homo sapiens), sequence (O14757 whole entry): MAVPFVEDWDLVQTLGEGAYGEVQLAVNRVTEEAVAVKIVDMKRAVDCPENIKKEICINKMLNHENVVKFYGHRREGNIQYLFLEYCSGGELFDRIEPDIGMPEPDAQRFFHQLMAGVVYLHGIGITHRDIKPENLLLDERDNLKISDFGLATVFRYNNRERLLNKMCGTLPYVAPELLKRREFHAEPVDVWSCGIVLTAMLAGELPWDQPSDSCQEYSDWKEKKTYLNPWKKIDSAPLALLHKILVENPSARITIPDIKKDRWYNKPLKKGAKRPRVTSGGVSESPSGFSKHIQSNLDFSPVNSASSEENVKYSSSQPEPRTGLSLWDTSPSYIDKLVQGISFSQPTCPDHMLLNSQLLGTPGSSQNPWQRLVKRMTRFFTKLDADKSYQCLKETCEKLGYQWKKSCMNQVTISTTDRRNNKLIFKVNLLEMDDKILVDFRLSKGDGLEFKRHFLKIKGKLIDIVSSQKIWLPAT

[2] = target: Dual specificity protein kinase CLK2 (Homo sapiens) (UniProt P49760); test: Inhibition of N-terminal GST-tagged recombinant human CLK2 (138 to end residues) expressed in baculovirus infected Sf21 cells assessed as residual activity at 0.1 uM relative to control
EKVX = test: Antiproliferative activity against human EKVX cells assessed as inhibition of cell growth incubated for 72 hrs by cell-titer glo assay; assay type: functional, cell-based
Summary of the method: (§2)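 Cells seeded 10,000–30,000/cm² (adherent) or 100,000/mL (suspension) in medium with 10% fetal calf serum; after 24 h treated in duplicate with serial dilutions for 72 h. Viable cells read by CellTiter-Glo luminescence; IC50 from sigmoidal fit; at least two independent experiments.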

[3] = target: Serine/threonine-protein kinase PAK 4 (Homo sapiens, UniProt O96013); test: Inhibition of PAK4 (unknown origin) in presence of [gamma-33P]ATP
NCI-H1770 = test: Antiproliferative activity against human NCI-H1770 cells assessed as inhibition of cell growth incubated for 72 hrs by cell-titer glo assay; assay type: functional, cell-based; details: NCI-H1770, 72 h; summary of the method: as §1
[4] = target: Calcium/calmodulin-dependent protein kinase type II subunit delta (Homo sapiens) (UniProt Q13557); test: Inhibition of recombinant full length human CaMKIIdelta assessed as residual activity at 0.1 uM relative to control
Calcium/calmodulin-dependent protein kinase type II subunit delta (Homo sapiens), sequence (Q13557 whole entry): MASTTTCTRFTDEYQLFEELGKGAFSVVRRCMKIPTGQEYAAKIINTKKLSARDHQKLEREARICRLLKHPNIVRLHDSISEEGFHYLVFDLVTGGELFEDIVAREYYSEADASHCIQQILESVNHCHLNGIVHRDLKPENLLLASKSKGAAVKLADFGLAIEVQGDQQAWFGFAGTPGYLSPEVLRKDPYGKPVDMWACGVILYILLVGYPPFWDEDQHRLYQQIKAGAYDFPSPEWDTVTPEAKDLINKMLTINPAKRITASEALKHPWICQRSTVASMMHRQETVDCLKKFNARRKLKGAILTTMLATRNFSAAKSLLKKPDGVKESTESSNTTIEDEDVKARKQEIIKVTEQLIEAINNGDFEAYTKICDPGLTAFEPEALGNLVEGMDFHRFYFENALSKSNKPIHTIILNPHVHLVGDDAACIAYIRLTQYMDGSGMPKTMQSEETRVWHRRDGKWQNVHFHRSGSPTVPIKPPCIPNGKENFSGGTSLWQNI

MDA-MB-435S = test: Antiproliferative activity against human MDA-MB-435S cells assessed as inhibition of cell growth incubated for 72 hrs by cell-titer glo assay; assay type: functional, cell-based
Summary of the method: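 Cells seeded at 10,000–30,000/cm² (adherent) or 100,000/mL (nonadherent) in medium with 10% fetal calf serum; after 24 h, treated in duplicate with serial dilutions for 72 h. Viable cell number read by CellTiter-Glo luminescence; IC50 from sigmoidal fit; at least two independent experiments.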

[5] = target: BDNF/NT-3 growth factors receptor (Homo sapiens) (UniProt Q16620); test: Inhibition of N-terminal His6 tagged recombinant human TrkB (455 to end residues) expressed in baculovirus infected Sf21 cells assessed as residual activity at 0.1 uM relative to control
BDNF/NT-3 growth factors receptor (Homo sapiens), sequence (Q16620 32-822 limits assumed): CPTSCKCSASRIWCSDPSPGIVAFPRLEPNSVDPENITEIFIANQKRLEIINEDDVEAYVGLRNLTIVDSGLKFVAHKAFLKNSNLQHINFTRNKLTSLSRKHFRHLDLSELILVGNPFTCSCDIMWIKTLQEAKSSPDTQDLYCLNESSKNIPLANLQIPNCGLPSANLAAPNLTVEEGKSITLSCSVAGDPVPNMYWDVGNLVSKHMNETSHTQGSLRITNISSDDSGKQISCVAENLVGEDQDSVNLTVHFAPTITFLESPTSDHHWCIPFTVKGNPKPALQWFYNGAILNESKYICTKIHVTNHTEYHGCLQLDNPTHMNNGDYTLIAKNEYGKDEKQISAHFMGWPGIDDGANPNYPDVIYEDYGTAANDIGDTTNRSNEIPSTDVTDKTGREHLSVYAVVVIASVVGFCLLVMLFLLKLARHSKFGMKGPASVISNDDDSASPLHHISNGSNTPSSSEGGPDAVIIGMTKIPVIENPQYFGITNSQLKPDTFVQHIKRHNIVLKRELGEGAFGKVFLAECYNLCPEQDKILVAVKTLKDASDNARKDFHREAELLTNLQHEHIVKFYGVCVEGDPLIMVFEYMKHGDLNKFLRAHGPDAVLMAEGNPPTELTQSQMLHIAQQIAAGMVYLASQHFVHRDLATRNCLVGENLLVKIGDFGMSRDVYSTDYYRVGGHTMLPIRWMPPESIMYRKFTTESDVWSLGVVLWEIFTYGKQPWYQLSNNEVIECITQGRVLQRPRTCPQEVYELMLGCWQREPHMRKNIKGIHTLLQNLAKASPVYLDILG

MV4-11 = test: Antiproliferative activity against human MV4-11 cells assessed as inhibition of cell growth incubated for 72 hrs by cell-titer glo assay; assay type: functional, cell-based; details: MV4-11, 72 h; summary of the method: as §1
SK-N-MC = test: Antiproliferative activity against human SK-N-MC cells assessed as inhibition of cell growth incubated for 72 hrs by cell-titer glo assay; assay type: functional, cell-based
[6] = target: Tyrosine-protein kinase Lyn (Mus musculus) (UniProt P25911); test: Inhibition of N-terminal his6-tagged recombinant full-length mouse Lyn expressed in baculovirus infected Sf21 cells assessed as residual activity at 0.1 uM relative to control
[7] = target: RAC-alpha serine/threonine-protein kinase (Homo sapiens, UniProt P31749); test: Inhibition of AKT1 (unknown origin) in presence of [gamma-33P]ATP
A2780 [8] = test: Induction of mitosis in human A2780 cells at 0.0001 to 100 uM incubated for upto 24 hrs followed by compound washout by cell titer glow assay; assay type: functional, cell-based; details: dose 0.0001-100 µM
[9] = Clearance in male cynomolgus monkey at 5 mg/kg, iv by LC-MS analysis; assay type: ADME, organism-based, Macaca fascicularis; details: in vivo
[10] = target: cAMP-dependent protein kinase catalytic subunit PRKX (Homo sapiens) (UniProt P51817); test: Inhibition of N-terminal 6His-tagged recombinant full-length human PrKX expressed in baculovirus infected Sf21 cells assessed as residual activity at 1 uM relative to control
A2780 [11] = test: Induction of apoptosis in human A2780 cells assessed as PARP cleavage at 0.02 to 0.2 micromol/L incubated for 24 hrs by Western blotting analysis; assay type: functional, cell-based; details: dose 0.02-0.2 µmol/L
SW-403 = test: Antiproliferative activity against human SW403 cells assessed as inhibition of cell growth incubated for 72 hrs by cell-titer glo assay; assay type: functional, cell-based; details: SW-403, 72 h
C-33-A = test: Antiproliferative activity against human C-33-A cells assessed as inhibition of cell growth incubated for 72 hrs by cell-titer glo assay; assay type: functional, cell-based; summary of the method: as §2
[12] = target: Serine/threonine-protein kinase tousled-like 2 (Homo sapiens, UniProt Q86UE8); test: Inhibition of TLK2 (unknown origin) in presence of [gamma-33P]ATP
Serine/threonine-protein kinase tousled-like 2, sequence (Q86UE8 whole entry): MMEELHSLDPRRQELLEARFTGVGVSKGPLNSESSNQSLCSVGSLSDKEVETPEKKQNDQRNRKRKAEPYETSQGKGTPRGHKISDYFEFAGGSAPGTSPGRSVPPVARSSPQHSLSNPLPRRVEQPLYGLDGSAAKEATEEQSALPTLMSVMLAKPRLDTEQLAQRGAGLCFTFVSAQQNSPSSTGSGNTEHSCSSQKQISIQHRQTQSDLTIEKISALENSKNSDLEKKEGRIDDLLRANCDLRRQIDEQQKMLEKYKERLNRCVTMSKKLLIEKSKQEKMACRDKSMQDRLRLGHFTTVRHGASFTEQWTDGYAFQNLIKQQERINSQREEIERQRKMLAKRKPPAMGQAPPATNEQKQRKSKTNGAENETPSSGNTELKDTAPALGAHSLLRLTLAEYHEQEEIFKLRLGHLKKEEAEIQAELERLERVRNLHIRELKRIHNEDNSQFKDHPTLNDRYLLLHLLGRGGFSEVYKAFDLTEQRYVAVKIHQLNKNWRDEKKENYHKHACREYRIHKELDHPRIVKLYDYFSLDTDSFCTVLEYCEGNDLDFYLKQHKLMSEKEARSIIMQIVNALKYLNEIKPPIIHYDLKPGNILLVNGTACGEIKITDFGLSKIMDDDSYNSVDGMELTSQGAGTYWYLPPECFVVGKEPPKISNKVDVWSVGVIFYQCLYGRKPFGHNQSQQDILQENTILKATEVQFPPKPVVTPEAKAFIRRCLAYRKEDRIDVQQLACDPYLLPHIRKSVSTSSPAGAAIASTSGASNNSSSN

MIA PaCa-2 = test: Antiproliferative activity against human MIA PaCa-2 cells assessed as inhibition of cell growth incubated for 72 hrs by cell-titer glo assay; assay type: functional, cell-based; details: MIA PaCa-2, 72 h; summary of the method: as §1
[13] = target: Tyrosine-protein kinase BTK (Homo sapiens) (UniProt Q06187); test: Inhibition of N-terminal His6-tagged recombinant full-length human BTK expressed in baculovirus infected Sf21 cells assessed as residual activity at 0.1 uM relative to control
A2780 [14] = test: Antitumor activity against human A2780 cells xenografted in nu/nu mouse assessed as tumor growth inhibition at 60 mg/kg, po administered for 10 days; details: time 10.0 day
[15] = target: Homeodomain-interacting protein kinase 2 (Homo sapiens) (UniProt Q9H2X6); test: Inhibition of N-terminal His6-tagged recombinant human HIPK2 (165 to 564 residues) expressed in baculovirus infected Sf21 cells assessed as residual activity at 1 uM relative to control
Homeodomain-interacting protein kinase 2 (Homo sapiens), sequence (Q9H2X6 whole entry, looked up, the tested form may be a part): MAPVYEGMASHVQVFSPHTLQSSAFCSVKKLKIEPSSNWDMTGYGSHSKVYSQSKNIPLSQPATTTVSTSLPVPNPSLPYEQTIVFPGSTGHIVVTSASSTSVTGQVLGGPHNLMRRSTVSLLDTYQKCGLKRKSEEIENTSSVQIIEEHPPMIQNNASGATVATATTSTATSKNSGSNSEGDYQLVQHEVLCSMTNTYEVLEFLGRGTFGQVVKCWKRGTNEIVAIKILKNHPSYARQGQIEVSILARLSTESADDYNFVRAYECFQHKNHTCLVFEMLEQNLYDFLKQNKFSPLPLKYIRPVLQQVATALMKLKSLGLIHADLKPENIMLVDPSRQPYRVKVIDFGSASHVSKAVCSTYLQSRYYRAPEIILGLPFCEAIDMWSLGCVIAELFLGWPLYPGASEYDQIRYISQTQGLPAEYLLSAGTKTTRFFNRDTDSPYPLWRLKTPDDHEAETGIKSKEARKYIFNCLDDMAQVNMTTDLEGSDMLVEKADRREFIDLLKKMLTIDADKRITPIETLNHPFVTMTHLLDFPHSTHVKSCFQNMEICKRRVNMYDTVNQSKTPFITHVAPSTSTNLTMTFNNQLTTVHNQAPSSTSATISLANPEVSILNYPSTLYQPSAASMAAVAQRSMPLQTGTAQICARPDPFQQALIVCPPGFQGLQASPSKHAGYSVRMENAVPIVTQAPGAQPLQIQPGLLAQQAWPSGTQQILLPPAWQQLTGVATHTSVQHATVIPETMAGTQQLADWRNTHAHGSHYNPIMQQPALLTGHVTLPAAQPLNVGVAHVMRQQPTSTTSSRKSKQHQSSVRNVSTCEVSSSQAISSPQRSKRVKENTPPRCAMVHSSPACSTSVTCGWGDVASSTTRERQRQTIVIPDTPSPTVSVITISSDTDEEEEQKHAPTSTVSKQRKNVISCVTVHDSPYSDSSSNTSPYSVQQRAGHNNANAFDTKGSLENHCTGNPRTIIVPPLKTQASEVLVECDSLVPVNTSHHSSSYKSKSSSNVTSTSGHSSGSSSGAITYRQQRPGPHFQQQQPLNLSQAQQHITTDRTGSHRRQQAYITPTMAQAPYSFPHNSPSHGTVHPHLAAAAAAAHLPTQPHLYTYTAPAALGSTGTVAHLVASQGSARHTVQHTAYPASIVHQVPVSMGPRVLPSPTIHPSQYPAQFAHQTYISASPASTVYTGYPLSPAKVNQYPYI

[16] = target: Serine/threonine-protein kinase haspin (Homo sapiens, UniProt Q8TF76); test: Inhibition of Haspin (unknown origin) in presence of [gamma-33P]ATP
[17] = target: Rho-associated protein kinase 1 (Homo sapiens) (UniProt Q13464); test: Inhibition of N-terminal His6-tagged recombinant human ROCK-I (17 to 535 residues) expressed in baculovirus infected Sf21 cells assessed as residual activity at 1 uM relative to control
Rho-associated protein kinase 1 (Homo sapiens), sequence (Q13464 2-1354 limits assumed): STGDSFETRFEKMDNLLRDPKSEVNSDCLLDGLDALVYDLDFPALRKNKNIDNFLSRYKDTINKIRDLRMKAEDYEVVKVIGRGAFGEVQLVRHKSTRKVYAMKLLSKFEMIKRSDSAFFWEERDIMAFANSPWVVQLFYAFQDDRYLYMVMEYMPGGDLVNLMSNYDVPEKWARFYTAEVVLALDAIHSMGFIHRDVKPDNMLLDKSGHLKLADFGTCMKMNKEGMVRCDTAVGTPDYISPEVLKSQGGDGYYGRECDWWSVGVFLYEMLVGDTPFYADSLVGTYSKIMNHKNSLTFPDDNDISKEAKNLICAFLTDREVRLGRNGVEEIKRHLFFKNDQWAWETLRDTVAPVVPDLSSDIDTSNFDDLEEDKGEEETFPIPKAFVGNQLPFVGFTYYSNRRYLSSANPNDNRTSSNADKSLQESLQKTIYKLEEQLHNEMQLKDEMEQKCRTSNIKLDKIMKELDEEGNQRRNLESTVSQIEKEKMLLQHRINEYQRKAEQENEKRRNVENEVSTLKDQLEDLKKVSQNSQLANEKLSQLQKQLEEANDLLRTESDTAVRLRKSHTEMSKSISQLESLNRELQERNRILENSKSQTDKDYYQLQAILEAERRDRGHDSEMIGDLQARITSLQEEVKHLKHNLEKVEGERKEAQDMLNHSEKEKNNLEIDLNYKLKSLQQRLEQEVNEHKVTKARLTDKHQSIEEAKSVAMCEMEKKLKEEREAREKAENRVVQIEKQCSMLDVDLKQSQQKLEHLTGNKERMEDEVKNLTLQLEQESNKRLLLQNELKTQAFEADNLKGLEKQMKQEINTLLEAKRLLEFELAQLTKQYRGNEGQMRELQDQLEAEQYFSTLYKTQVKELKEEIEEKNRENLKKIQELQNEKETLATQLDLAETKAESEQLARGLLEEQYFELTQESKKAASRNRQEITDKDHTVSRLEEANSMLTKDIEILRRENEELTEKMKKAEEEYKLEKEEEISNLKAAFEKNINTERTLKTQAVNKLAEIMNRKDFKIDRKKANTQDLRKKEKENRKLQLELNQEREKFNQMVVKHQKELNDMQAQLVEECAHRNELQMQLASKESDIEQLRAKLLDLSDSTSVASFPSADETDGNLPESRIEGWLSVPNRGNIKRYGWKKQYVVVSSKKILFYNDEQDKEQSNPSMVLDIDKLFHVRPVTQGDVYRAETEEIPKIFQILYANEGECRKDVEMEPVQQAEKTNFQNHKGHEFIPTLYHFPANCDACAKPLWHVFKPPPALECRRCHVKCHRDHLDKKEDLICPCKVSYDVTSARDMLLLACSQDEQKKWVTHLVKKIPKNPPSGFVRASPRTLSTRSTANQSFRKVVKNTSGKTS

[18] = Inhibition of AUR2 (unknown origin) in presence of [gamma-33P]ATP; parameters: species or system Homo sapiens
NCI-H526 = test: Antiproliferative activity against human NCI-H526 cells assessed as inhibition of cell growth incubated for 72 hrs by cell-titer glo assay; assay type: functional, cell-based; details: NCI-H526, 72 h; summary of the method: as §1

CN1CCN(c2ccc(OC(F)(F)F)c(Nc3ncc4c(n3)-c3c(c(C(N)=O)nn3CCO)CC4)c2)CC1 [ONVANSERTIB]
IC50 (RPMI-8226): 128 nM
IC50 (NCI-H2170): 15 nM
IC50 (NCI-H23): 56 nM
Activity [1]: 113%
Activity [2]: 52%
IC50 (EKVX): 196 nM
IC50 [3]: > 10000 nM
IC50 (NCI-H1770): 68 nM
Activity [4]: 88%
IC50 (MDA-MB-435S): 23 nM
Activity [5]: 145%
IC50 (MV4-11): 58 nM
IC50 (SK-N-MC): 73 nM
Activity [6]: 137%
IC50 [7]: > 10000 nM
Activity (A2780 [8]): Active
clearance [9]: 11.2 mL/min/kg
Activity [10]: 69%
Activity (A2780 [11]): Active
IC50 (SW-403): 46 nM
IC50 (C-33-A): 61 nM
IC50 [12]: > 10000 nM
IC50 (MIA PaCa-2): 112 nM
Activity [13]: 83%
TGI (A2780 [14]): Active
Activity [15]: 96%
IC50 [16]: > 10000 nM
Activity [17]: 132%
IC50 [18]: > 10000 nM
IC50 (NCI-H526): 31 nM
